Source: article PMC3589814 (Journal of molecular biology, 2012)

Legend:
Test in all cases: isothermal titration calorimetry
Assay type in all cases: binding
ScRR1 [1] = target: ScRR1 (Saccharomyces cerevisiae, UniProt P21524, Q288A)
In short: (§1)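 Yeast RR1 (wild type or loop 2 mutant) in the ITC cell at 25 °C, in 50 mM Hepes pH 7.0 with 5 mM MgCl₂, 5 mM DTT and 5% glycerol (20 µM protein for wild type). Titrant was 0.5 mM dGTP. For ADP binding the protein was pre-saturated with dGTP (500 µM); for CDP binding it was pre-saturated with AMPPNP. Blank-corrected heats were fitted to a one-site model, and Kd was taken from the association constant.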

ScRR1 [2] = target: T1, ScRR1 (Saccharomyces cerevisiae, UniProt P21524)
T1 sequence (P21524 1-888): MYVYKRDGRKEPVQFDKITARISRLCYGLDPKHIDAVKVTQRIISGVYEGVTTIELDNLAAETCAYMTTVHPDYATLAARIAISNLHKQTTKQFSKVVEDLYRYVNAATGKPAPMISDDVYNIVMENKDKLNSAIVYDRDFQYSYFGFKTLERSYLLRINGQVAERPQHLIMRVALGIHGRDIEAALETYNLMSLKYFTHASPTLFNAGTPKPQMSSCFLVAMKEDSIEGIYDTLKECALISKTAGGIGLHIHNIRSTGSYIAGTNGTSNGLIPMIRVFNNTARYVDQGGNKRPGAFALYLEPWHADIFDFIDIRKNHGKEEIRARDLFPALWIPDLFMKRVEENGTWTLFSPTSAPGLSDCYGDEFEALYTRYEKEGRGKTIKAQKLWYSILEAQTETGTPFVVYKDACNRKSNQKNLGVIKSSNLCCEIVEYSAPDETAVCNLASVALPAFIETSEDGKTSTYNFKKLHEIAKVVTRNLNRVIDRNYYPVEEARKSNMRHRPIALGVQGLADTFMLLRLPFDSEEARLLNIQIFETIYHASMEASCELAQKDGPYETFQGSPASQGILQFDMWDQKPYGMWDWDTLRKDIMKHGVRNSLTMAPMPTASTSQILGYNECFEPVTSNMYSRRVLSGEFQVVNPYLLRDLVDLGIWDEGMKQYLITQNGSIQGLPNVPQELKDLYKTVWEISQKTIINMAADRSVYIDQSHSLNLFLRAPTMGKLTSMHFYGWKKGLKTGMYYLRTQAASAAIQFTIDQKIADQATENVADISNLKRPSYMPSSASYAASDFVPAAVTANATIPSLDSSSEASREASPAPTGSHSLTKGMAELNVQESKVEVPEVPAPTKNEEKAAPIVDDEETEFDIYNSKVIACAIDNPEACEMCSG
In short: as §1

ScRR1 [3] = target: ScRR1 (Saccharomyces cerevisiae, UniProt P21524, R293A)
ScRR1 (Saccharomyces cerevisiae, UniProt P21524, R293A), sequence (P21524 whole entry R293A): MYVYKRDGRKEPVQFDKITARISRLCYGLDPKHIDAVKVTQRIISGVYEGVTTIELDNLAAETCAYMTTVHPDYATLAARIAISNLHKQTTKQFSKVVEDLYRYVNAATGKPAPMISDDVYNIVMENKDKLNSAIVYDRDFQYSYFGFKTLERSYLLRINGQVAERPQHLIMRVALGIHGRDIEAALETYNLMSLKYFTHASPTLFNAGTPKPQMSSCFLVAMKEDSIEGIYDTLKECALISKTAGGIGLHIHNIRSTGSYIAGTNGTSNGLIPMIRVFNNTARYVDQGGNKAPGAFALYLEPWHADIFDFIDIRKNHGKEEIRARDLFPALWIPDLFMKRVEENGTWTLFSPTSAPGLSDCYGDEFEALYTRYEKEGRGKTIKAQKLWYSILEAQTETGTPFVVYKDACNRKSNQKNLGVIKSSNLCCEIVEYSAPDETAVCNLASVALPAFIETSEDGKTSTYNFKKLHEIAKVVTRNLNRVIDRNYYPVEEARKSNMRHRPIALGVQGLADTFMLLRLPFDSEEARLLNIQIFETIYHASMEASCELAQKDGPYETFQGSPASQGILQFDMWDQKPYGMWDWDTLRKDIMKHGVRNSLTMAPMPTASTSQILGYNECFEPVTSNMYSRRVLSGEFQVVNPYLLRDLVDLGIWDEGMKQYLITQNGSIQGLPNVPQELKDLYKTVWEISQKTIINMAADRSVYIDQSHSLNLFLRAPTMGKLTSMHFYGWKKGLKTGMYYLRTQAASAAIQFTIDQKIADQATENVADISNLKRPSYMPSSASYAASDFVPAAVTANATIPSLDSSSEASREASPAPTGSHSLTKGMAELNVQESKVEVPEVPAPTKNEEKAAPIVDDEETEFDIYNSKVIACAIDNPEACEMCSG
In short: as §1

ScRR1 (Saccharomyces cerevisiae, UniProt P21524, Q288A), sequence (P21524 whole entry Q288A): as the sequence (P21524 whole entry R293A) above, with Q288A, A293R counted along it

Q: Which Kd (ScRR1 [1]) does the source give for `Nc1nc2c(ncn2[C@H]2C[C@H](O)[C@@H](COP(=O)(O)OP(=O)(O)OP(=O)(O)O)O2)c(=O)[nH]1` [dGTP] here?
A: 0.52 µM

Q: And the Kd (ScRR1 [2])?
A: 0.27 µM

Q: And the Kd (ScRR1 [3])?
A: 0.57 µM
